Laboratory results reported in ChEMBL document CHEMBL1153046, “Synthesis and antitumor activity of substituted triazolo[4,3-a]pyrimidin-6-sulfonamide with an incorporated thiazolidinone moiety” (2009).

Tests used:
Format in all cases: functional
[1] = test system: U-251; experiment: Growth inhibition of human U251 cells after 48 hrs by sulforhodamine B assay; settings: U-251, 48 h
How it was run: (§1)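 NCI 60-cell-line panel (nine cancer types), with cells grown in RPMI1640 plus 5% fetal calf serum and 2 mM L-glutamine. Cells are seeded at a density that depends on the line and preincubated 24 h. Compounds are then applied at a minimum of five 10-fold dilutions over a 5-log range with 48 h continuous exposure. Viability is read by SRB protein assay, and GI50 is derived from dose-response curves in units of 10^-5 M.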

[2] = test system: IGROV-1; experiment: Growth inhibition of human IGROV1 cells after 48 hrs by sulforhodamine B assay; settings: IGROV-1, 48 h
How it was run: (§2)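 NCI 60-cell-line panel. Cells are grown in RPMI1640 with 5% fetal calf serum and 2 mM L-glutamine, seeded at a density set by growth characteristics, and preincubated 24 h. Compound is tested at a minimum of five concentrations at 10-fold dilution, with 48 h continuous exposure. Viability is read by sulforhodamine B protein assay. GI50, TGI and LC50 come from dose-response curves.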

[3] = test system: SN12C; experiment: Growth inhibition of human SN12C cells after 48 hrs by sulforhodamine B assay; how it was run: as §2
[4] = test system: SK-MEL-5; experiment: Growth inhibition of human SK-MEL-5 cells after 48 hrs by sulforhodamine B assay; settings: SK-MEL-5, 48 h; how it was run: as §2
[5] = test system: LOX IMVI; experiment: Growth inhibition of human LOXIMVI cells after 48 hrs by sulforhodamine B assay; how it was run: as §2
[6] = test system: NCI-H226; experiment: Growth inhibition of human NCI-H226 cells after 48 hrs by sulforhodamine B assay; settings: NCI-H226, 48 h; how it was run: as §2
[7] = test system: OVCAR-8; experiment: Growth inhibition of human OVCAR8 cells after 48 hrs by sulforhodamine B assay; settings: OVCAR-8, 48 h; how it was run: as §2
[8] = test system: M14; experiment: Growth inhibition of human M14 cells after 48 hrs by sulforhodamine B assay; settings: M14, 48 h; how it was run: as §2
[9] = test system: T47D; experiment: Growth inhibition of human T47D cells after 48 hrs by sulforhodamine B assay; how it was run: as §1
[10] = test system: HL-60(TB); experiment: Growth inhibition of human HL-60(TB) cells after 48 hrs by sulforhodamine B assay; settings: HL-60, 48 h
How it was run: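 NCI 60-cell-line panel. Cells were grown in RPMI1640 with 5% fetal calf serum and 2 mM L-glutamine, seeded at a density suited to each line, and preincubated 24 h. Compounds were tested at a minimum of five concentrations at 10-fold dilutions over a 5-log range, with 48 h continuous exposure. Growth was read by sulforhodamine B protein staining, and GI50 was taken from dose-response curves.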

[11] = test system: MCF7; experiment: Antiproliferative activity against human MCF7 cells assessed as cell growth at 100 uM after 48 hrs by alamar blue assay; settings: MCF7, 48 h, read-out: Activity
How it was run: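 NCI three-cell-line primary screen. Cells are seeded and preincubated in microtiter plates. Compound is added at a single 10^-4 M concentration and cultures are incubated 48 h. The end-point is read with alamar blue. Results are given as percent growth relative to untreated control cells.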

[12] = test system: SF-268; experiment: Growth inhibition of human SF268 cells after 48 hrs by sulforhodamine B assay; settings: SF-268, 48 h; how it was run: as §2
[13] = test system: SK-OV-3; experiment: Growth inhibition of human SKOV3 cells after 48 hrs by sulforhodamine B assay; settings: SK-OV-3, 48 h; how it was run: as §2
[14] = test system: HOP-92; experiment: Growth inhibition of human HOP92 cells after 48 hrs by sulforhodamine B assay; settings: HOP-92, 48 h; how it was run: as §2
[15] = test system: HCT-116; experiment: Growth inhibition of human HCT116 cells after 48 hrs by sulforhodamine B assay; settings: HCT-116, 48 h; how it was run: as §2
[16] = test system: K562; experiment: Growth inhibition of human K562 cells after 48 hrs by sulforhodamine B assay; settings: K562, 48 h; how it was run: as §2
[17] = test system: RXF 393; experiment: Growth inhibition of human RXF393 cells after 48 hrs by sulforhodamine B assay; settings: RXF 393, 48 h; how it was run: as §2
[18] = test system: NCI/ADR-RES; experiment: Growth inhibition of human NCI/ADR-RES cells after 48 hrs by sulforhodamine B assay; how it was run: as §2
[19] = test system: SNB-75; experiment: Growth inhibition of human SNB75 cells after 48 hrs by sulforhodamine B assay; settings: SNB-75, 48 h; how it was run: as §1
[20] = test system: MDA-MB-231; experiment: Growth inhibition of human MDA-MB-231 cells after 48 hrs by sulforhodamine B assay; settings: MDA-MB-231, 48 h; how it was run: as §2
[21] = test system: SW-620; experiment: Growth inhibition of human SW620 cells after 48 hrs by sulforhodamine B assay; settings: SW-620, 48 h; how it was run: as §1
[22] = test system: UO-31; experiment: Growth inhibition of human UO31 cells after 48 hrs by sulforhodamine B assay; settings: UO-31, 48 h; how it was run: as §1
[23] = test system: SF-295; experiment: Growth inhibition of human SF295 cells after 48 hrs by sulforhodamine B assay; settings: SF-295, 48 h; how it was run: as §2
[24] = test system: SK-MEL-2; experiment: Growth inhibition of human SK-MEL-2 cells after 48 hrs by sulforhodamine B assay; settings: SK-MEL-2, 48 h; how it was run: as §2
[25] = test system: UACC-62; experiment: Growth inhibition of human UACC62 cells after 48 hrs by sulforhodamine B assay; settings: UACC-62, 48 h; how it was run: as §1
[26] = Growth inhibition of human Hs 578T cells after 48 hrs by sulforhodamine B assay; how it was run: as §2
[27] = test system: HOP-62; experiment: Growth inhibition of human HOP62 cells after 48 hrs by sulforhodamine B assay; settings: HOP-62, 48 h; how it was run: as §2
[28] = test system: ACHN; experiment: Growth inhibition of human ACHN cells after 48 hrs by sulforhodamine B assay; how it was run: as §2
[29] = read-out: LC50 (the source's name)

COc1ccc(/C=N/c2nc3[nH]nc(C)n3c(=O)c2S(=O)(=O)NN2C(=O)C(CN3CCN(C)CC3)SC2c2cccs2)cc1 (centres undefined)
GI50 [1]: 2.51 µM | LC50 [1]: > 100 µM | TGI [1]: > 100 µM | GI50 [2]: 0.78 µM | LC50 [2]: > 100 µM | TGI [2]: 97.3 µM | GI50 [3]: 4.68 µM | LC50 [3]: > 100 µM | TGI [3]: > 100 µM | GI50 [4]: 0.72 µM | TGI [4]: 7.11 µM | CC50 [4, 29]: > 100 µM | GI50 [5]: 2.16 µM | TGI [5]: > 100 µM | GI50 [6]: 11.8 µM | LC50 (concentration killing 50% of cells) [6]: > 100 µM | TGI [6]: > 100 µM | GI50 [7]: 3.53 µM | TGI [7]: 40.5 µM | GI50 [8]: 1.36 µM | LC50 (concentration killing 50% of cells) [8]: > 100 µM | TGI [8]: > 100 µM | GI50 [9]: > 100 µM | TGI [9]: > 100 µM | GI50 [10]: 3.41 µM | LC50 [10]: 31.3 µM | TGI [10]: 7.04 µM | growth at 100 µM [11]: 46% | GI50 [12]: > 100 µM | TGI [12]: > 100 µM | CC50 [12, 29]: > 100 µM | GI50 [13]: 5.12 µM | TGI [13]: > 100 µM | GI50 [14]: 9.41 µM | LC50 [14]: > 100 µM | TGI [14]: > 100 µM | GI50 [15]: 1.01 µM | LC50 (concentration killing 50% of cells) [15]: > 100 µM | TGI [15]: 20 µM | GI50 [16]: 2.87 µM | LC50 [16]: 68.2 µM | TGI [16]: 6.75 µM | GI50 [17]: 2.34 µM | TGI [17]: > 100 µM | CC50 [17, 29]: > 100 µM | GI50 [18]: 1.5 µM | TGI [18]: 6.98 µM | GI50 [19]: 2.01 µM | TGI [19]: > 100 µM | GI50 [20]: 3.25 µM | LC50 (50% lethal concentration) [20]: > 100 µM | TGI [20]: 42.2 µM | GI50 [21]: 1.38 µM | GI50 [22]: 5.36 µM | LC50 [22]: > 100 µM | TGI [22]: > 100 µM | GI50 [23]: 1.02 µM | LC50 (concentration killing 50% of cells) [23]: > 100 µM | TGI [23]: > 100 µM | GI50 [24]: 5.55 µM | LC50 (concentration killing 50% of cells) [24]: > 100 µM | TGI [24]: > 100 µM | GI50 [25]: 1.47 µM | TGI [25]: > 100 µM | CC50 [25, 29]: > 100 µM | GI50 [26]: 3.05 µM | LC50 (concentration killing 50% of cells) [26]: > 100 µM | TGI [26]: > 100 µM | GI50 [27]: 1.7 µM | LC50 [27]: > 100 µM | TGI [27]: > 100 µM | GI50 [28]: 3.18 µM | TGI [28]: > 100 µM | CC50 [28, 29]: > 100 µM
